In the library only some 1.9% were active in any assay of this set; here they are far more common.
Rpn11 block: Rpn11 (PSMD14) deubiquitinase inhibitors, primary screen, biochemical, fluorescence polarization, uHTS. human 26S proteasome, Ub4-pepOG fluorescence polarization; 20S core pre-blocked with epoxomicin. inhibition, % at 20 µM. hit rate 0.59% among 360,000;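 active = inhibition at 20 µM, scaled to each plate's controls, above about 33%, limit read from the data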
ABHD5 PLIN5 PPI: ABHD5-PLIN5 interaction inhibitors, primary screen, cell lysate, split luciferase complementation, luminescence; Perilipin-5 (Homo sapiens) + 1-acylglycerol-3-phosphate O-acyltransferase ABHD5 (Homo …; Split G. princeps luciferase complementation, 4 h; inhibition, % at 4 µM; hit rate 0.78% among 360,000; AID 602281, 2012;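 active = inhibition above the mean inhibition across every tested compound plus 3 SD, cut at about 22% in these data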;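 also: 0% = DMSO only wells and the 100% control is not disclosed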
Target sequence (Q00G26 whole entry, looked up): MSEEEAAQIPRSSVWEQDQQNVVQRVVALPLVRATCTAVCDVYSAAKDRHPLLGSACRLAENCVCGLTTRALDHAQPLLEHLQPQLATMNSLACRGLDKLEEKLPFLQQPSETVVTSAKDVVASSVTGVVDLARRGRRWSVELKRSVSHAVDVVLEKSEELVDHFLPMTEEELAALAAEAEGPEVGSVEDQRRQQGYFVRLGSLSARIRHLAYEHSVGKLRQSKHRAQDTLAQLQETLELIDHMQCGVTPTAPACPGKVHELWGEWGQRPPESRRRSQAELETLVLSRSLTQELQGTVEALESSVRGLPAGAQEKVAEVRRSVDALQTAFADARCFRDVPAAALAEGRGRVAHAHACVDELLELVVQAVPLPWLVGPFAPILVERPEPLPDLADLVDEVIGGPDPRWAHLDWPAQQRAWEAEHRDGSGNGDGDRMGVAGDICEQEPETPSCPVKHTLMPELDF
Target sequence (Q8WTS1 whole entry, looked up): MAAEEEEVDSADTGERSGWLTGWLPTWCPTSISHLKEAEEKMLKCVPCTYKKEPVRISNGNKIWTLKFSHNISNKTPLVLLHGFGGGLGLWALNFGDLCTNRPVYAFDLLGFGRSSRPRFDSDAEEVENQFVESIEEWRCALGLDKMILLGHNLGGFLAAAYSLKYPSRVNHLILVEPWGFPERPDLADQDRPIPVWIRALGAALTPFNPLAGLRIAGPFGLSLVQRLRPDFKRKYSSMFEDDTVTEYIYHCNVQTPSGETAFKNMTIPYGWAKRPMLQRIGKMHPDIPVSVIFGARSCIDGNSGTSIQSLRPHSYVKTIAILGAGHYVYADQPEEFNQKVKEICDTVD
NadD inh: inhibitors of S. aureus NadD, primary screen, biochemical, colorimetric, uHTS; Nicotinate-nucleotide adenylyltransferase NadD (Staphylococcus aureus N315); purified NadD enzyme, colorimetric absorbance read-out; inhibition, % at 20 µM; hit rate 0.78% among 360,000; AID 602399, 2012; in the data active = inhibition above about 26%
Xi reactivation: activators of inactive X chromosome reactivation, primary screen, imaging, XiGFP fibroblasts, GFP high-content imaging, set 2; hit rate 0.055% among 360,000; AID 743238, 2013; activation, % at 7.58 µM; XiGFP mouse fibroblasts, % GFP-positive cells imaging, 3 d; cells co-treated with 5-aza-dC sensitizer; scaled so ellipticine positive control = 100%;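 active = mean normalized replicate activation at least 10% and every replicate at or above 10%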;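 also: 0% = median of on-plate neutral control wells and 100% = ellipticine 6 µM median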
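Material: SV40-immortalized XiGFP fibroblast cells, line 68-5-11 | Buffer or medium: DMEM containing 5-aza-dC | Dosing: One concentration, pinned | Times: 3 d treatment, 15 min room-temperature fixation | Controls: Ellipticine 6 µM positive control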
Rin1-Abl PPI inh: inhibitors of Rin1-Abl protein binding, primary screen, biochemical, TR-FRET; Tyrosine-protein kinase ABL1 (Homo sapiens) + Ras and Rab interactor 1 (Homo sapiens), …; inhibition, % at 7.35 µM; hit rate 0.4% among 360,000; in the data active = inhibition above about 5%, passing the limit was not always enough
NadD inh conf: inhibitors of S. aureus NadD, confirmation, biochemical, colorimetric, single concentration | shares compounds with NadD inh | purified S. aureus NadD, colorimetric enzyme assay | inhibition, % at 20 µM | hit rate 13% among 2,000 | AID 624309, 2012; in the data active = inhibition mostly above about 42%, no sharp cut-off; inactive = mostly below about 42%
Active calls of the source: *; / = no result shown.

SMILES	Rpn11 block	ABHD5 PLIN5 PPI	NadD inh	Xi reactivation	Rin1-Abl PPI inh	NadD inh conf
COc1ccc(C2C=C(C34CC5CC(CC(C5)C3)C4)NC(=S)N2)cc1OC (stereo unspecified)	2	-2	29*	0	1	31
Cc1ccc(NC(=O)c2cc(C(=O)c3cc(Cl)ccc3O)cn(-c3ccc(C)cc3)c2=O)cc1	18	7	31*	1	-5	-11
CCCN(C)C[C@@H]1Oc2cc(-c3cccc(F)c3)ccc2S(=O)(=O)N([C@@H](C)CO)C[C@@H]1C	/	/	/	0	/	/
COc1ccc2c3c(n(C)c2c1)[C@H](CO)N(Cc1ccc2c(c1)OCO2)CC31CCN(C(=O)c2ccc3c(c2)OCO3)CC1	/	/	/	0	/	/
CC=Cc1ccc2n(c1=O)C[C@H]1[C@H](CO)[C@@H](C(=O)NCC3CC3)[C@@H]2N1Cc1ccccc1OC (mixture of isomers)	/	/	/	0	/	/
COc1ccc(-c2nn(-c3ccccc3)cc2/C=N/NC(=O)c2cccc(S(=O)(=O)Nc3ccccc3Cl)c2)cc1	3	-2	42*	0	-2	16
C/C(=C\c1cccc(Cl)c1Cl)C(=O)c1c(C)cc(C)[nH]c1=O	-4	-1	-5	0	0	/
Clc1ccc(-c2ccc(/C=N/Nc3nncc(-c4ccccc4)n3)o2)cc1	3	-4	38*	/	-2	13
O=C(Cn1nc(-c2ccccc2)ccc1=O)Nc1ccc(N2CCN(C(=O)c3cccs3)CC2)cc1	8	3	29*	0	-19	6
Cc1ccccc1C(=O)N=c1ccn(-c2nc3ccccc3nc2NS(=O)(=O)c2ccc(F)cc2)cc1	5	6	30*	0	2	56*
Cc1nn(-c2ccccc2)c(N2CCCC2)c1/C=N/NC(=O)c1cccc(S(=O)(=O)Nc2ccc(Cl)cc2)c1	10	3	53*	0	-1	55*
Cc1ccc(C(=O)c2oc3ccccc3c2NC(=O)c2cc(-c3ccccc3O)n[nH]2)cc1	-6	1	34*	23*	-2	5
COc1ccc(COc2cc(-c3cccc(OC)c3)nc3ccc(NC(=O)c4ccc(Cl)cc4)cc23)cc1	-4	-3	59*	0	2	11
C[C@@H]1CN([C@H](C)CO)S(=O)(=O)c2ccc(C#CC3CCCC3)cc2O[C@H]1CN(C)C(=O)C1CC1	/	/	/	-1	/	/
Cc1cccc(N2CCN(C(=O)c3ccc4nc(-c5ccco5)c(-c5ccco5)nc4c3)CC2C)c1 (stereo unspecified)	1	12	42*	/	1	8
O=C(NC(=S)Nc1cccc(S(=O)(=O)NC2=NCCC2)c1)c1cc(-c2ccco2)nc2ccccc12	-49	12	41*	0	1	52*
Cc1ccc(NS(=O)(=O)c2cc(NC(=O)c3ccc4c(c3)NC(=O)CS4)ccc2C)c(C)c1	-4	-5	34*	0	0	24
C[C@H](CO)N1C[C@H](C)[C@@H](CN(C)Cc2ccccc2)Oc2c(NC(=O)Cc3cn(C)c4ccccc34)cccc2C1=O	/	/	/	0	/	/
Nc1nonc1-n1nnc(C(=O)N/N=C/C=C/c2ccccc2)c1CSC1=NCCS1	4	-7	32*	1	-1	26
O=C(C[C@H]1CC[C@@H]2[C@H](COC[C@H](O)CN2S(=O)(=O)c2cccc(F)c2)O1)Nc1ccccc1	/	/	/	0	/	/
COc1c(CC=C(C)C)cc(C2CC(=O)c3c(O)cc(O)cc3O2)cc1CC=C(C)C (stereo unspecified)	0	-27	2	/	-2	/
COc1ccc2oc(=O)c(-c3csc(Nc4cccc(O)c4)n3)cc2c1	20	-2	35*	0	-1	59*
S=C1N(c2ccccc2)C(c2ccc(Cl)cc2)N2CCCN12 (stereo unspecified)	-2	2	-11	/	-1	/
Cn1cnc(C(=O)NCc2ccc(CNC(=O)OC(C)(C)C)cc2)c1C(=O)NCc1ccc(CNC(=O)OC(C)(C)C)cc1	-8	-11	33*	0	6	27
Cc1ccc(Nc2nc3ccccc3nc2Nc2c(C)n(C)n(-c3ccccc3)c2=O)cc1	0	-9	35*	0	2	0
SMILES	Rpn11 block	ABHD5 PLIN5 PPI	NadD inh	Xi reactivation	Rin1-Abl PPI inh	NadD inh conf
O=C(Nc1ccc(F)cc1)N1CC(=O)N2[C@H](CO)[C@H](c3ccc(-c4ccccc4)cc3)[C@H]2C1	/	/	/	0	/	/
O=C(NCc1ccc(F)cc1)[C@H]1[C@H](CO)[C@H]2Cn3c(cccc3=O)[C@@H]1N2Cc1ccncc1	/	/	/	1	/	/
Cc1ccc(S(=O)(=O)Nc2ccc3c(c2)C(=O)N([C@@H](C)CO)C[C@@H](C)[C@H](CN(C)S(=O)(=O)c2ccc(F)cc2)OCCCC[C@H](C)O3)cc1	/	/	/	1	/	/
COc1ccccc1/C=C/C=N/NC(=O)c1cc(-c2ccco2)[nH]n1	28	17	43*	0	-2	54*
CCOc1ccc(/C=C/C(=O)c2cc(Br)ccc(=O)c2O)cc1	16	19	32*	0	3	15
Nc1c(C(=O)Nc2nc3ccccc3s2)sc2nc(-c3cccs3)ccc12	29	-1	34*	/	-4	23
C[C@H](CO)N1C[C@H](C)[C@H](CN(C)Cc2ccc(C(F)(F)F)cc2)Oc2ccc(NS(=O)(=O)c3ccc(Cl)cc3)cc2CC1=O	/	/	/	-1	/	/
O=C(O)c1cccc(NC(=S)NC(NC(=O)c2cccc([N+](=O)[O-])c2)C(Cl)(Cl)Cl)c1 (stereo unspecified)	-16	-5	64*	0	3	7
CCc1nnc(NCC(=O)N2CCc3ccccc32)s1	5	4	45*	/	1	46
CCC(=O)NC(c1cccs1)c1cc([N+](=O)[O-])c2cccnc2c1OC (stereo unspecified)	6	3	32*	0	-10	26
CCCNC(=O)N1CCC2(CC1)CN(C(=O)c1cccnc1)[C@H](CO)c1[nH]c3cc(OC)ccc3c12	/	/	/	0	/	/
CC(=O)OCC1OC(n2ccc(=O)[nH]c2=O)C(O)C1O (stereo unspecified)	3	-2	3	/	1	/
CC1CC(NC(=O)c2c(O)nc3sccn3c2=O)CC(C)(C)C1 (stereo unspecified)	-5	2	35*	0	3	24
COc1cccc(CN2[C@H](CO)[C@@H](c3ccccc3)C23CN(Cc2ccccc2)C3)c1	/	/	/	0	/	/
